Test: Tmax in Sprague-Dawley rat at 1 mg/kg, iv measured upto 12 hrs by LC-MS/MS analysis
Format: ADME, organism-based
Settings: in vivo
In short: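 Six SD rats split into two groups of three, dosed 1 mg/kg IV or 10 mg/kg orally. IV blood drawn at 2, 5, 15, 30 min and 1, 2, 4, 6, 8, 12 h. Oral blood drawn at 5, 15, 30 min and 1, 2, 4, 6, 8, 12, 24 h. Serum drug measured by LC/MS/MS. Parameters are the average of three runs.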

Tmax: 1.98 min
Compound: COc1ccc2c(c1OCC1CCCCC1)CN1CCc3cc4c(cc3C1C2)OCO4 (stereo unspecified)
